Data as given in PMC3574199 (Bioorganic & medicinal chemistry, 2012).

Columns and labels:
Format in all cases: biochemical
murine macrophage iNOS = murine macrophage iNOS (Mus musculus, UniProt P29477); assay: Nitric oxide hemoglobin capture assay, iNOS; conditions: for selectivity n/i: ratio of Ki (iNOS) to Ki (nNOS)
rat nNOS = rat nNOS (Rattus norvegicus, UniProt P29476); assay: Nitric oxide hemoglobin capture assay, nNOS
How it was run: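 Recombinant rat nNOS was expressed in E. coli. Assays ran at room temperature in 100 mM Hepes pH 7.4 with 10 µM L-arginine, 1.6 mM CaCl2, 11.6 µg/mL calmodulin, 100 µM DTT, 100 µM NADPH, 6.5 µM H4B and 3.0 µM oxyhemoglobin. Enzyme addition started the reaction, and initial rates came from NO-hemoglobin formation at 401 nm over 60 sec. Ki = IC50/(1+[S]/Km), Km 1.3 µM.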

bovine eNOS = bovine eNOS (Bos taurus, UniProt P29473); assay: Nitric oxide hemoglobin capture assay, eNOS; conditions: for selectivity n/e: ratio of Ki (eNOS) to Ki (nNOS)

Chain of murine macrophage iNOS (P29477 whole entry): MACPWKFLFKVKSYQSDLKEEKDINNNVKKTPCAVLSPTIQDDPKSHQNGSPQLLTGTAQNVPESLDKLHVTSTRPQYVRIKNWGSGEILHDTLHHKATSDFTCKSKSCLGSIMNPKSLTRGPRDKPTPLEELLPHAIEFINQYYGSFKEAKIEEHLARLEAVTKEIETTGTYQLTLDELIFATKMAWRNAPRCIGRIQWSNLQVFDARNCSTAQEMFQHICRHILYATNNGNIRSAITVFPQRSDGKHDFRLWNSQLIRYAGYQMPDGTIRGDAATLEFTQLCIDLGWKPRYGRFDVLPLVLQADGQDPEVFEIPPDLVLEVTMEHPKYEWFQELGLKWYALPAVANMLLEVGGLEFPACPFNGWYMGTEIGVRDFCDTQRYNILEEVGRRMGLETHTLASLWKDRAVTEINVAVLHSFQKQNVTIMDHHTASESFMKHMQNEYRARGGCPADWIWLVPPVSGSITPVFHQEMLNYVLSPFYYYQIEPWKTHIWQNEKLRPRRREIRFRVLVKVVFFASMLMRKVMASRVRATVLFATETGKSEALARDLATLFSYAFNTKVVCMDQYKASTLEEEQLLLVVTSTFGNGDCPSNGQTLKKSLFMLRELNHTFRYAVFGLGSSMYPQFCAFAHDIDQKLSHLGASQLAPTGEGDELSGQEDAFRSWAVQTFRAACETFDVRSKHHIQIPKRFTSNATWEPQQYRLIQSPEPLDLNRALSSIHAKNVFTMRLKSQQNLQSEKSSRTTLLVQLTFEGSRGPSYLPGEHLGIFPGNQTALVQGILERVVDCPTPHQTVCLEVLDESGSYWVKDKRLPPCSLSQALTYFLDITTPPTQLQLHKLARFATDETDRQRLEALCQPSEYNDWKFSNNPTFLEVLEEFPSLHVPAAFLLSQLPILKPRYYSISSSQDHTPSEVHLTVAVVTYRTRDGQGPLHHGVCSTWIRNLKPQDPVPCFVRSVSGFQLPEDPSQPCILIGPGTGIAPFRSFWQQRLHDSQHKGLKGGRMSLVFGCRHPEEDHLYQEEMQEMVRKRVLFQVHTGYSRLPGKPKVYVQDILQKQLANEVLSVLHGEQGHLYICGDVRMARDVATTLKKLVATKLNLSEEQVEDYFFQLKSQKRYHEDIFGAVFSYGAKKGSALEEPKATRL
Chain of rat nNOS (P29476 whole entry): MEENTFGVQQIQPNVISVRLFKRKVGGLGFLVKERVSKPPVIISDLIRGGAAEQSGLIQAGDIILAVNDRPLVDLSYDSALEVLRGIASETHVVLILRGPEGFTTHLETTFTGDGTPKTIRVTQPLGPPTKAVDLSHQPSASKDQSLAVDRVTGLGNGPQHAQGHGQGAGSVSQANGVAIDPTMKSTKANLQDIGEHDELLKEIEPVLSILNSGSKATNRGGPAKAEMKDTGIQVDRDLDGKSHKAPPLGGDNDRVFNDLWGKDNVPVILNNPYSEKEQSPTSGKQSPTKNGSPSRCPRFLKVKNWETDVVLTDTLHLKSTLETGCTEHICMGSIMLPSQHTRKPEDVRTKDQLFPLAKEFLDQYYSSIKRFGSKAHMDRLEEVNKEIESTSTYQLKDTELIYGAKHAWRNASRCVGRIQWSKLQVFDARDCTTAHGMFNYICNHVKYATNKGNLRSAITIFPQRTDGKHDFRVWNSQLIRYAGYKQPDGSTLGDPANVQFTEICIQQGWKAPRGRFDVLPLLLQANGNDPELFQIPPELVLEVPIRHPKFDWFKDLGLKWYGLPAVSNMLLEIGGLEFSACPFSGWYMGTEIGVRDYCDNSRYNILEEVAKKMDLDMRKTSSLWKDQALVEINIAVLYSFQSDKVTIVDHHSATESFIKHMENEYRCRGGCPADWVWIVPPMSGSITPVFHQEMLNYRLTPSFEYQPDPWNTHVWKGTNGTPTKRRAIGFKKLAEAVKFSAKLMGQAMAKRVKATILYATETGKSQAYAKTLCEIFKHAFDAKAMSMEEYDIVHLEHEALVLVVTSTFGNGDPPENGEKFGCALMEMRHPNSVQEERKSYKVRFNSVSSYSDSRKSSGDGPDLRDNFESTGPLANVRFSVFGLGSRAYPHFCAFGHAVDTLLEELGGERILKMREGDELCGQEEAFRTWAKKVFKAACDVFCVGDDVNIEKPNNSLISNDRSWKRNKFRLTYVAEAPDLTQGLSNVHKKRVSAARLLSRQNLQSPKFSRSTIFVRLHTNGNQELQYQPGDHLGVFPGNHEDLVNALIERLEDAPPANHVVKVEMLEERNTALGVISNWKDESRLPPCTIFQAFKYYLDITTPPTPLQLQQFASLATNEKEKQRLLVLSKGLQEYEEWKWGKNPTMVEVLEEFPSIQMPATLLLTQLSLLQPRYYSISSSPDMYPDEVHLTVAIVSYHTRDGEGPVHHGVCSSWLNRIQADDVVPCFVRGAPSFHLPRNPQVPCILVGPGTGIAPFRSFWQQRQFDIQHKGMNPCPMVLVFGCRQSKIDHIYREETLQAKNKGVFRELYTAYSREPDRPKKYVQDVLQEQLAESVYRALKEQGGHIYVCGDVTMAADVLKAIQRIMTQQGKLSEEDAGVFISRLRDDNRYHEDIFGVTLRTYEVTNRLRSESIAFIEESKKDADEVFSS

Row | Structure (SMILES) | Ki (murine macrophage iNOS) [µM] | Ki (rat nNOS) [µM] | selectivity n/i (murine macrophage iNOS) | Ki (bovine eNOS) [µM] | selectivity n/e (bovine eNOS)
1 | Cc1cccc(C2CC2NCCO[C@H]2CNC[C@H]2Cc2cc(C)cc(N)n2)c1 (mixture of isomers) [(±) 2c, 4-Methyl-6-(((3R,4R)-4-(2-((1S,2R/1R,2S)-2-m-tolylcyclopropylamino)ethoxy)pyrrolidin-3-yl)methyl)pyridin-2-amine] | 10 | 0.14 | – | – | –
2 | Cc1cc(N)nc(C[C@@H]2CNC[C@@H]2OCCNC2CC2c2cccc(Cl)c2)c1 (mixture of isomers) [(±) 2d, 6-(((3R,4R)-4-(2-((1S,2R/1R,2S)-2-(3-Clorophenyl)cyclopropylamino)ethoxy)pyrrolidin-3-yl)methyl)-4-methylpyridin-2-amine] | 0.86 | 0.071 | 12 | 26 | 370
3 | Cc1cc(N)nc(C[C@@H]2CNC[C@@H]2OCCNC(C)Cc2cccc(F)c2)c1.Cl (mixture of isomers) [(±) 2e, 6-(((3R,4R)-4-(2-(((R/S)-1-(3-fluorophenyl)propan-2-yl)amino)ethoxy)pyrrolidin-3-yl)methyl)-4-methylpyridin-2-amine] | 10.2 | 0.046 | 220 | 68 | 1500
4 | Cc1cc(N)nc(C[C@@H]2CNC[C@@H]2OCCN[C@H]2C[C@@H]2c2cccc(F)c2)c1 [Compound 2b, 6-(((3R,4R)-4-(2-((1S,2R)-2-(3-Fluorophenyl)cyclopropylamino)ethoxy)pyrrolidin-3-yl)methyl)-4-methylpyridin-2-amine] | 12 | 0.175 | – | – | –
